In ChEMBL document CHEMBL3297699, “Synthesis of novel fluoro analogues of MKC442 as microbicides” (J Med Chem, 2014):

Key:
[1] = Cytotoxicity against human MT4 cells after 96 hrs by MTT assay; type: cell-based
Procedure, shortened: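 Serial compound dilutions (from DMSO stocks at […]) are added, then cells are held 96 h at 37 °C in humidified 5% CO2. Viability is read by MTT. The value is the concentration reducing proliferation by 50%, as the mean of three independent determinations, run in parallel with the antiviral assays.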

[2] = tested on: Human immunodeficiency virus 1; assay: Antiviral activity against wild type HIV1 3B infected in human MT4 cells assessed as inhibition of virus-induced cytopathogenicity after 4 days by MTT assay; type: functional, organism-based; settings: Human immunodeficiency virus 1, 3B, MT4, 96 h
Procedure, shortened: (§1)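 MT-4 cells grown at 37 °C, 5% CO2 in RPMI-1640 with 10% FCS, penicillin and streptomycin. Compounds taken up in DMSO at […] (stock), then diluted in medium. 1 × 10^4 cells per well with serial compound dilutions, then HIV-1 inoculum sized to give complete cytopathogenicity by day 4. Viability read by MTT. […] Mean of three independent determinations.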

[3] = tested on: Human immunodeficiency virus 1; assay: Antiviral activity against efavirenz-resistant HIV1 harboring RT 100I, 103R, 179D, 225H mutant infected in human MT4 cells assessed as inhibition of virus-induced cytopathogenicity after 4 days by MTT assay; type: functional, organism-based; settings: Human immunodeficiency virus 1, MT4; procedure, shortened: as §1
[4] = tested on: Human immunodeficiency virus 1; assay: Antiviral activity against […] HIV1 harboring Y181C mutant infected in human MT4 cells assessed as inhibition of virus-induced cytopathogenicity after 4 days by MTT assay; type: functional, organism-based; settings: Human immunodeficiency virus 1, MT4, 96 h; procedure, shortened: as §1
[5] = tested on: Human immunodeficiency virus 1; assay: Antiviral activity against […] HIV1 harboring 103N, 181C mutant infected in human MT4 cells assessed as inhibition of virus-induced cytopathogenicity after 4 days by MTT assay; type: functional, organism-based; settings: Human immunodeficiency virus 1, MT4, 96 h; procedure, shortened: as §1
[6] = tested on: Human immunodeficiency virus 1; assay: Antiviral activity against zidovudine-resistant HIV1 harboring RT 67N, 70R, 215F, 219Q mutant infected in human MT4 cells assessed as inhibition of virus-induced cytopathogenicity after 4 days by MTT assay; type: functional, organism-based; settings: Human immunodeficiency virus 1, MT4, 96 h; procedure, shortened: as §1
[7] = tested on: Human immunodeficiency virus 1; assay: Antiviral activity against MDR-resistant HIV1 harboring 41L, 74V, 106A, 215Y mutant infected in human MT4 cells assessed as inhibition of virus-induced cytopathogenicity after 4 days by MTT assay; type: functional, organism-based; settings: Human immunodeficiency virus 1, MT4, 96 h; procedure, shortened: as §1
[8] = tested on: Human immunodeficiency virus 1; assay: Antiviral activity against saquinavir-resistant HIV1 infected in human MT4 cells assessed as inhibition of virus-induced cytopathogenicity after 4 days by MTT assay; type: functional, organism-based; settings: Human immunodeficiency virus 1, MT4, 96 h; procedure, shortened: as §1
[9] = tested on: Human immunodeficiency virus 1; assay: Ratio of EC50 for efavirenz-resistant HIV1 harboring RT 100I, 103R, 179D, 225H mutant to EC50 for wild type HIV1 3B; type: functional
[10] = tested on: Human immunodeficiency virus 1; assay: Ratio of EC50 for zidovudine-resistant HIV1 harboring RT 67N, 70R, 215F, 219Q mutant to EC50 for wild type HIV1 3B; type: functional
[11] = tested on: Human immunodeficiency virus 1; assay: Ratio of EC50 for MDR-resistant HIV1 harboring 41L, 74V, 106A, 215Y mutant to EC50 for wild type HIV1 3B; type: functional
[12] = tested on: Human immunodeficiency virus 1; assay: Ratio of EC50 for saquinavir-resistant HIV1 to EC50 for wild type HIV1 3B; type: functional
[13] = tested on: Human immunodeficiency virus 1; assay: Antiviral activity against 6-[(3,5-Dimethylphenyl)fluoromethyl]-5-ethyl-1-{[[4-(3-hydroxyprop-1-ynyl)benzyl]oxy]methyl}pyrimidine-2,4(1H,3H)-dione-resistant HIV1 harboring RT 106I, 181C mutant infected in human MT4 cells assessed as inhibition of virus-induced cytopathogenicity after 4 days by MTT assay; type: functional, organism-based; settings: Human immunodeficiency virus 1, MT4; procedure, shortened: as §1
[14] = tested on: Human immunodeficiency virus 1; assay: Antiviral activity against MC1220-resistant HIV1 harboring RT 100I, 179D, 181C mutant infected in human MT4 cells assessed as inhibition of virus-induced cytopathogenicity after 4 days by MTT assay; type: functional, organism-based; settings: Human immunodeficiency virus 1, MT4, 96 h; procedure, shortened: as §1
[15] = tested on: Human immunodeficiency virus 1; assay: Antiviral activity against TMC120-resistant HIV1 harboring RT 100I, 138G mutant infected in human MT4 cells assessed as inhibition of virus-induced cytopathogenicity after 4 days by MTT assay; type: functional, organism-based; settings: Human immunodeficiency virus 1, MT4, 96 h; procedure, shortened: as §1
[16] = tested on: Human immunodeficiency virus 1; assay: Antiviral activity against TMC125-resistant HIV1 harboring RT 109M, 138K, 190E mutant infected in human MT4 cells assessed as inhibition of virus-induced cytopathogenicity after 4 days by MTT assay; type: functional, organism-based; settings: Human immunodeficiency virus 1, MT4, 96 h; procedure, shortened: as §1
[17] = Cytotoxicity against human MT4 cells after 40 days by MTT assay; type: cell-based
Procedure, shortened: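 Mock-infected MT-4 cells at 1 × 10^5 cells/mL, 37 °C, with various compound concentrations for 40 days. One-tenth of the culture is moved every 3−4 days into fresh drug-containing medium at low density to keep growth exponential. Viability is read by MTT at each passage. The value is the maximum concentration still allowing exponential proliferation, as the mean of three determinations.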

[18] = tested on: Human immunodeficiency virus 1; assay: Antiviral activity against HIV1 infected in human MT4 cells assessed as lowest compound concentration required to irreversibly knock out vial multiplication treated by chronic treatment measured after 40 days by MTT assay; type: functional
Procedure, shortened: (§2)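 HIV-1-infected MT-4 cells at high MOI (5−10 CCID50/cell) in 40-day assays. Compound is given continuously (chronic), for only the first 4 h after infection, or for 4 h immediately before infection. Cells are resuspended at 10^5 cells/mL every 4 days. The value is the lowest concentration that irreversibly knocks out HIV-1 multiplication, as the mean of three independent determinations.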

[19] = tested on: Human immunodeficiency virus 1; assay: Antiviral activity against HIV1 infected in human MT4 cells assessed as lowest compound concentration required to irreversibly knock out vial multiplication treated 4 hrs after infection measured after 40 days by MTT assay; type: functional; procedure, shortened: as §2
[20] = tested on: Human immunodeficiency virus 1; assay: Antiviral activity against HIV1 infected in human MT4 cells assessed as lowest compound concentration required to irreversibly knock out vial multiplication treated 4 hrs before infection measured after 40 days by MTT assay; type: functional; procedure, shortened: as §2
[21] = tested on: Human immunodeficiency virus 1; assay: Ratio of MC1220 EC50 to compound EC50 for HIV1 MP634 infected in human cells
[22] = tested on: Human immunodeficiency virus 1; assay: Antiviral activity against HIV1 MP1308 infected in human dendritic cells assessed as inhibition of p24; settings: Human immunodeficiency virus 1, MP1308, dendritic cells
[23] = tested on: Human immunodeficiency virus 1; assay: Antiviral activity against HIV1 MP1033 infected in human dendritic cells assessed as inhibition of p24; settings: Human immunodeficiency virus 1, MP1033, dendritic cells
[24] = tested on: Human immunodeficiency virus 1; assay: Antiviral activity against HIV1 W5269 infected in human dendritic cells assessed as inhibition of p24 production; settings: Human immunodeficiency virus 1, W5269, dendritic cells
[25] = tested on: Human immunodeficiency virus 1; assay: Antiviral activity against HIV1 MP582 infected in human dendritic cells assessed as inhibition of p24 production; settings: Human immunodeficiency virus 1, MP582, dendritic cells
[26] = tested on: Human immunodeficiency virus 1; assay: Antiviral activity against HIV1 CRF01 infected in human dendritic cells assessed as inhibition of p24 in supernatants; settings: Human immunodeficiency virus 1, CRF01, dendritic cells
[27] = tested on: Human immunodeficiency virus 1; assay: Antiviral activity against HIV1 CRF02 infected in human dendritic cells assessed as inhibition of p24 in supernatants; settings: Human immunodeficiency virus 1, CRF02, dendritic cells
[28] = tested on: Human immunodeficiency virus 1; assay: Antiviral activity against HIV1 MP634 infected in human dendritic cells assessed as inhibition of p24 in supernatants; settings: Human immunodeficiency virus 1, MP634, dendritic cells
[29] = tested on: Human immunodeficiency virus 1; assay: Antiviral activity against HIV1 MP411 infected in human dendritic cells assessed as inhibition of p24 in supernatants; settings: Human immunodeficiency virus 1, MP411, dendritic cells
[30] = tested on: Human immunodeficiency virus 1; assay: Antiviral activity against NRTI-resistant HIV1 MP1315 infected in human dendritic cells assessed as inhibition of p24 in supernatants; settings: Human immunodeficiency virus 1, MP1315, dendritic cells

CCc1c(C(F)c2cc(C)cc(C)c2)n(COCc2ccc(C#CCO)cc2)c(=O)[nH]c1=O (stereo not given)
CC50 at 96 h [1]: 37 µM
EC50 [2]: 0.006 µM
EC50 [3]: 0.1 µM
EC50 [4]: 0.04 µM
EC50 [5]: 0.3 µM
EC50 [6]: 0.01 µM
EC50 [7]: 0.02 µM
EC50 [8]: 0.02 µM
Ratio EC50 [9]: >10
Ratio EC50 [10]: 1.7
Ratio EC50 [11]: 3.3
Ratio EC50 [12]: 3.3
EC50 [13]: 2 µM
EC50 [14]: 0.04 µM
EC50 [15]: 0.01 µM
EC50 [16]: 0.9 µM
MNTC at 960 h [17]: 10 µM
Activity [18]: 0.5 µM
Activity [19]: >20 µM
Activity [20]: >20 µM
Ratio EC50 [21]: 10
EC99 [22]: 0.01 µM
EC99 [23]: 0.01 µM
EC99 [24]: 0.01 µM
EC99 [25]: 0.01 µM
EC99 [26]: 0.01 µM
EC99 [27]: 0.1 µM
EC99 [28]: 0.01 µM
EC99 [29]: 0.01 µM
EC99 [30]: 0.0001 µM
